Source: PubChem
Sampled rows, rich in hits. Any-hit rate of the full collection: about 3.5%.
RGS4 pot – RGS4 potentiators or activators, primary screen, cell-based, HEK293 M3R inducible RGS4, calcium flux; AID 463111, 2010; 0.92% of 310,000 active; B-score at 10 µM; carbachol calcium flux Fluo4; hits give low values;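 active = B-score of the integrated calcium signal more than 4 SD below the library mean, with starting fluorescence not abnormally high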;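 note: negative B-score means reduced calcium response which marks RGS4 activation or potentiation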
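Detection: kinetic calcium fluorescence imaging with Fluo4-AM dye, 2 µM / Material: HEK293 cells with stable M3R and inducible RGS4 / Schedule: recording 10 s baseline at 1 Hz, 100 s post-agonist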
MrgX1 allo act – positive allosteric modulators of MrgX1, primary screen, HEK293 cells, Fluo-4 calcium flux | Mas-related G-protein coupled receptor member X1 (Homo sapiens), Q96LB2 | FDSS; hits give high values | B-score at 10 µM | 0.63% of 310,000 active | AID 588675, 2011;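 active = plate-corrected calcium response at least 3 library SD above typical, normal starting fluorescence, not activating the receptor alone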;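 note: compound read alongside a low EC10 to EC30 dose of BAM8-22 agonist; peak minus trough fluorescence over baseline measured at the second addition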
Target sequence (Q96LB2 whole entry, looked up): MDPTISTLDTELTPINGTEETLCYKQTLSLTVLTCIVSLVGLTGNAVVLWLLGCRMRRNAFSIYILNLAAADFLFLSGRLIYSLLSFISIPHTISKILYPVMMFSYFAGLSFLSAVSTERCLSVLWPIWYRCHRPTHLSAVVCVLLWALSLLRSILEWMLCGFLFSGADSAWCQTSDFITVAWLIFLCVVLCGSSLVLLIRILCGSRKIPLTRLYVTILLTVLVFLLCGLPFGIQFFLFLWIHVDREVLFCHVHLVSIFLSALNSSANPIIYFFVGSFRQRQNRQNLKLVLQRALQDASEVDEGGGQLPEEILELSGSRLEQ
MrgX1 ag – agonists of human MrgX1 receptor, primary screen, HEK293 cells, Fluo-4 calcium flux. Mas-related G-protein coupled receptor member X1 (Homo sapiens), Q96LB2. Fluo-4 calcium fluorescence, agonist mode; hits give high values. B-score at 10 µM. 0.44% of 310,000 active;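 active = calcium response B-score plate-corrected fluorescence ratio at least 3 library SD, with starting fluorescence B-score inside 5 SD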
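Test system: Stable human MrgX1 HEK293 cell line | Schedule: Overnight plating before 1 h dye loading | Read-out basis: Baseline-normalised fluorescence change ratio, B-scored | Detection: Kinetic calcium dye fluorescence, Fluo-4 NW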
MrgX1 antag – antagonists of human MrgX1 receptor, primary screen, HEK293 cells, Fluo-4 calcium flux; Mas-related G-protein coupled receptor member X1 (Homo sapiens), Q96LB2; BAM8-22 antagonism; hits give low values; B-score at 10 µM; 1.3% of 310,000 active; AID 588676, 2011;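 active = calcium-response B-score plate-corrected more than 3 library SD below zero, starting fluorescence within 5 deviations, no agonist response on first addition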;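 note: peak minus trough fluorescence over baseline after final BAM8-22 challenge near maximal dose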
RGS4 inh – RGS4 inhibitors, primary screen, cell-based, HEK293 M3R inducible RGS4, calcium flux; AID 463165, 2010; B-score at 10 µM; Fluo-4 calcium flux; hits give high values; triggered by carbachol at its EC20; 0.45% of 310,000 active;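 active = B-score, a plate-corrected calcium signal, over three deviations above library mean, with baseline fluorescence within five deviations of library mean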;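 note: RGS4 expression induced by doxycycline in cells with stable M3 receptor; B-score is computed from the integrated fluorescence ratio over baseline after carbachol; higher B-score means a larger calcium signal and so more RGS4 inhibition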
Target sequence (P49798 whole entry, looked up): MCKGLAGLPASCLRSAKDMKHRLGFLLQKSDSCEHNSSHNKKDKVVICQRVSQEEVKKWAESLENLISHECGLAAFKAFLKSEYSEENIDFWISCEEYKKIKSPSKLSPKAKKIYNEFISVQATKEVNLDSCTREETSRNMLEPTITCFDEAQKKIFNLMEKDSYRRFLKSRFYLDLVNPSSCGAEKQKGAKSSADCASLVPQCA
* marks the source's active call; other numbers are inactive results; i = inactive; . = no result shown.

SMILES | RGS4 pot | MrgX1 allo act | MrgX1 ag | MrgX1 antag | RGS4 inh
CCOC(=O)c1c(NC(C)=O)sc2c(OC)c(Br)ccc12 | i | i | i | i | i
Clc1ccc2c(c1)CCc1cccnc1C2=C1CCNCC1 | -7.2* | i | i | i | i
CN1[C@@H]2CC[C@H]1CC(OC(=O)C(CO)c1ccccc1)C2 (some centres not stated) | -7* | i | i | i | i
COc1ccccc1NC(=O)CSc1nnnn1C1CCCCC1 | i | i | i | i | i
CCOC(=O)c1c(N2C(=O)Nc3cc(Cl)c(Cl)cc3N2O)sc2c1CCCCC2 | . | i | 50* | i | .
O=C(NCCN1C(=O)S/C(=C\c2ccc(OC(F)F)cc2)C1=O)[C@@H]1CCCN1C(=O)c1cccs1 | i | 8.2* | i | i | i
Cc1ccc(C(=O)c2cc([N+](=O)[O-])ccc2N2CCCCC2)cc1C | -7.6* | i | i | i | i
CS(=O)(=O)c1nc(-c2cccs2)cc(C(F)(F)F)n1 | i | i | 36* | i | i
CCCN1C2CCCC1CC(NC(=O)Nc1cccc(C(C)=O)c1)C2 (configuration not stated) | i | i | i | i | i
NS(=O)(=O)c1ccc(CCNC(=O)CCC2COc3ccccc3O2)cc1 (configuration not stated) | i | i | i | i | i
COc1ccc(CN2[C@@H](CC(C)=O)c3ccc(/C=C/C(C)=O)cc3S2(=O)=O)cc1 | i | i | i | i | i
Cc1nn2c(N3CCCC3)cc(C(C)C)nc2c1-c1ccccc1 | -7.1* | i | i | i | i
CCOC(=O)c1c(C)nc2sc3c(c2c1-c1ccc(OC)cc1)NC(c1ccc(OC)cc1)NC3=O (configuration not stated) | i | i | i | i | i
COc1cc(/C=C2/C(C)=C(C#N)c3nc(N)c(C#N)c(C)c32)ccc1OCC(=O)O | i | i | i | i | i
COc1ccc(CC(=O)Nc2ccc(S(=O)(=O)Nc3cc(C)on3)cc2)cc1OC | i | i | i | i | i
O=C(O)c1ccc(Cl)c(S(=O)(=O)N2CCCC2)c1 | i | i | i | i | i
C(=C1/CCCC2=C1Nc1ncnn1C2c1ccccc1)/c1ccccc1 (configuration not stated) | i | 7.3* | i | -5* | i
FC(F)(F)c1cc(C(F)(F)F)c2ccc(N3CCN(c4ccc(Cl)cc4)CC3)nc2n1 | i | i | i | i | i
CCn1nc(C(=O)OC(C(=O)c2c[nH]c3ccccc23)c2ccccc2)c2ccccc2c1=O (configuration not stated) | i | i | i | i | i
COc1ccc(OC)c(/C=C/C(=O)OCC(=O)c2c(N)n(C)c(=O)n(C)c2=O)c1 | i | i | i | i | i
N#CC1=C(N)SC(N)=C(C#N)C1c1ccoc1 | i | i | 37* | i | i
COc1ccccc1NC(=S)NNC(=O)c1ccncc1 | i | i | 28* | i | i
CCCOc1cccc(C(=O)Nc2ccc3c(c2)OCCO3)c1 | i | i | i | i | i
CC(=O)Nc1ccc(S(=O)(=O)NCCCc2ccccc2)cc1 | i | i | i | i | i
CC(=O)O[C@H]1CC[C@]2(C)[C@H]3CC=C4[C@@H]5[C@@H](C)[C@H](C)CC[C@]5(C(=O)O)CC[C@@]4(C)[C@]3(C)CC[C@H]2C1(C)C | i | i | i | i | 14*
SMILES | RGS4 pot | MrgX1 allo act | MrgX1 ag | MrgX1 antag | RGS4 inh
Cc1ccnc2c(N3C(=O)C4C5C=CC(C5)C4(C)C3=O)cccc12 (configuration not stated) | i | i | i | i | i
CCCN(CCC)C(=O)Cn1c(=O)c2ccccc2n2c(=S)sc(-c3ccccc3C)c12 | i | i | i | -4.6* | i
O=C(Nc1ccc(-c2nc3ccccc3s2)c(OC(=O)c2ccccc2)c1)c1ccccc1 | i | i | i | -4.8* | i
CCOC(=O)c1cnc(-c2ccccc2)nc1N(C)C | i | i | i | i | i
CCCCCCN1C=CC(=C/C=C(\C#N)C(=O)OCC)C=C1 | i | i | 64* | i | i
CCCCCC(=O)NNC(=S)NC(=O)c1ccc([N+](=O)[O-])cc1 | i | i | 61* | i | i
Cc1ccc(C)c(N2CCN(C(=O)c3ccc(CS(=O)Cc4cccc(Cl)c4)o3)CC2)c1 (configuration not stated) | -8.7* | i | i | i | i
O=c1c(/C=N/OCc2ccc(Cl)cc2Cl)c[nH]n1-c1cccc(Cl)n1 | i | i | 45* | i | i
Cc1csc(=O)n1CC(=O)OCC(=O)Nc1cc(Cl)ccc1[N+](=O)[O-] | i | i | i | i | i
CCOC(=O)C1CCN(C2=NC(=O)/C(=C/c3ccc(Cl)cc3)S2)CC1 | i | i | i | i | i
COc1cccc(C(C(=O)NC(C)(C)C)N(C(=O)CCC(=O)Nc2cc(C)on2)c2ccc3c(c2)OCCO3)c1OC (configuration not stated) | i | i | i | i | i
Cc1ccc2c(c1)S/C(=C/c1ccc[n+](C)c1)N2CCO | -7* | i | i | i | i
COc1ccccc1NS(=O)(=O)c1cc(C(=O)NCC(c2ccco2)N2CCCCC2)ccc1C (configuration not stated) | i | i | i | -5.4* | i
CCCOc1ccc(N2C(=O)CC(N(CCc3ccc(OC)cc3)C(=O)c3ccccc3)C2=O)cc1 (configuration not stated) | i | i | i | -4.6* | i
COc1ccc(N2CCN(C(=O)c3ccc4ccccc4n3)CC2)cc1 | i | i | i | i | i
Cc1cccc(-n2c(-c3csc(C(C)C)c3)n[nH]c2=S)c1 | i | i | i | i | i
O=C(Nc1ccccc1Cc1ccccc1)c1oc2ccccc2c1COc1ccccc1 | i | i | i | -5.5* | i
COc1cccc(CNC(=O)CCS(=O)(=O)c2cc3c(cc2C)NC(=O)CO3)c1 | i | i | i | i | i
COc1cc(C(=O)Nc2nnc(C(F)(F)F)s2)c([N+](=O)[O-])cc1OC | i | i | i | -6.4* | i
COc1ccc(C2=NN(C3=NN=C(N)Cc4ncnn43)C(O)(C(F)(F)F)C2)cc1 (configuration not stated) | i | i | i | i | i
CC(=O)Nc1ccc(Nc2cc(C)nc3c(-c4ccc(Cl)cc4)cnn23)cc1 | i | i | i | i | i
